Results: ChEMBL document CHEMBL6177914, “Human microbiome derived synthetic antimicrobial peptides with activity against Gram-negative, Gram-positive, and antibiotic resistant bacteria” (RSC Med Chem, 2025)
Values after ≈ are worked out from the molar mass of the structure shown. Active and inactive are the calls of the source. No cut-off for these calls is given here.

What was measured:
Staphylococcus aureus [1] = experiment: Antibacterial activity against Staphylococcus aureus ATCC 25923 assessed as reduction in surviving bacteria at MIC concentration measured after 12 hrs by time-kill kinetic analysis; format: functional
In short: (§1)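 Samples (5 µL) taken at 0, 1, 2, 4, 6, 12, 18 and 24 h, tenfold diluted in 0.85% NaCl, and plated on TSA overnight at 37 °C for CFU counts. Two independent duplicates.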

Pseudomonas aeruginosa [2] = experiment: Antibacterial activity against Pseudomonas aeruginosa BAA 1744 assessed as inhibition of bacterial growth incubated for 24 hrs by absorbance based microplate reader analysis; format: functional
In short: (§2)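 Broth microdilution. An overnight single-colony culture in recommended broth was diluted 1:10 000, and peptide serial dilutions in DMSO were added (4 µL into 196 µL). Plates incubated 24 h at 37 °C, aerobic or anaerobic as required, then OD600 read. Inhibition was calculated against pathogen-only and blank wells.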

Staphylococcus aureus [3] = experiment: Induction of morphological changes in Staphylococcus aureus ATCC 25923 assessed as deformation of cells at MIC concentration by transmission electron microscopic analysis; format: functional, organism-based
In short: (§3)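 Cells were pelleted at 4 °C, washed in 0.1 M PBS pH 7.2, and fixed overnight (4% formaldehyde, 1.25% glutaraldehyde, ruthenium red). Post-fixed in 1% OsO4, dehydrated through ethanol, embedded in epoxy resin and imaged by TEM.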

Escherichia coli [4] = experiment: Bactericidal activity against Escherichia coli ATCC 33694 assessed as inhibition of bacterial growth at MIC concentration incubated for 48 hrs by broth microdilution assay; format: functional, organism-based
In short: (§4)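 From broth-microdilution wells showing no growth, 10 µL was spotted onto agar and incubated 48 h at 37 °C. Plates were inspected for colonies. Fidaxomicin at 1 µM served as control.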

Pseudomonas aeruginosa [5] = experiment: Bactericidal activity against Pseudomonas aeruginosa BAA 1744 assessed as inhibition of bacterial growth at MIC concentration incubated for 48 hrs by broth microdilution assay; format: functional, organism-based; in short: as §4
Staphylococcus aureus [6] = experiment: Induction of morphological changes in Staphylococcus aureus ATCC 25923 assessed as disintegration of cells at MIC concentration by transmission electron microscopic analysis; format: functional, organism-based; in short: as §3
Salmonella enterica [7] = experiment: Bactericidal activity against Salmonella enterica ATCC 13314 assessed as inhibition of bacterial growth at MIC concentration incubated for 48 hrs by broth microdilution assay; format: functional, organism-based; in short: as §4
Salmonella enterica [8] = experiment: Antibacterial activity against Salmonella enterica ATCC 13314 assessed as inhibition of bacterial growth incubated for 24 hrs by absorbance based microplate reader analysis; format: functional; in short: as §2
Staphylococcus aureus [9] = experiment: Induction of morphological changes in Staphylococcus aureus ATCC 25923 assessed as leakage of intracellular content at MIC concentration by transmission electron microscopic analysis; format: functional, organism-based; in short: as §3
Caco-2 [10] = experiment: Anti-inflammatory activity in human Caco-2 cells infected with Clostridium difficile ATCC 43602 assessed as reduction in TNFalpha level at MIC concentration by ELISA relative to control; format: functional; design: scale not given: the % may be the effect or the level left
In short: (§5)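 Caco-2 cells grown in DMEM + 10% FBS, 37 °C, 5% CO2, to 90% confluence, then seeded 30 000 cells/well and held 24 h. C. difficile was grown overnight anaerobically in meat broth, washed in PBS, and 1 µL of 0.5 OD600 culture added per 300 µL medium. […] Cytokine in supernatant measured by ELISA; three independent replicates.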

Staphylococcus aureus [11] = experiment: Induction of morphological changes in Staphylococcus aureus ATCC 25923 assessed as cell wall lysis at MIC concentration by transmission electron microscopic analysis; format: functional, organism-based; in short: as §3
Staphylococcus aureus [12] = experiment: Antibacterial activity against Staphylococcus aureus ATCC 25923 assessed as reduction in bacterial growth at MIC concentration measured after 24 hrs by time-kill kinetic analysis; format: functional, organism-based; in short: as §1
Enterococcus faecium [13] = experiment: Bactericidal activity against vancomycin resistant Enterococcus faecium BAA 2317 assessed as inhibition of bacterial growth at MIC concentration incubated for 48 hrs by broth microdilution assay; format: functional, organism-based
In short: (§6)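 Plates were incubated 48 h at 37 °C and examined for colonies. A fidaxomicin-treated culture at 1 µM served as the control.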

Staphylococcus aureus [14] = experiment: Bactericidal activity against methicillin resistant Staphylococcus aureus BAA 2313 assessed as inhibition of bacterial growth at MIC concentration incubated for 48 hrs by broth microdilution assay; format: functional, organism-based; in short: as §6
Clostridioides difficile [15] = experiment: Bactericidal activity against Clostridium difficile ATCC 43602 assessed as inhibition of bacterial growth at MIC concentration incubated for 48 hrs by broth microdilution assay; format: functional, organism-based; in short: as §4
Listeria monocytogenes [16] = experiment: Bactericidal activity against Listeria monocytogenes ATCC 15313 assessed as inhibition of bacterial growth at MIC concentration incubated for 48 hrs by broth microdilution assay; format: functional, organism-based; in short: as §4
Staphylococcus aureus [17] = experiment: Induction of morphological changes in Staphylococcus aureus ATCC 25923 assessed as detachment of pieces from cell wall at MIC concentration by transmission electron microscopic analysis; format: functional, organism-based; in short: as §3
Staphylococcus aureus [18] = experiment: Antibacterial activity against Staphylococcus aureus ATCC 25923 assessed as reduction in colony forming units at MIC concentration measured after 2 hrs by time-kill kinetic analysis; format: functional; in short: as §1
Clostridioides difficile [19] = experiment: Antibacterial activity against Clostridium difficile ATCC 43602 assessed as inhibition of bacterial growth incubated for 24 hrs by absorbance based microplate reader analysis; format: functional; conditions: read-out: MIC100
[20] = Retention time of compound by RP-HPLC analysis; format: physicochemical
In short: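 Analytical reversed-phase HPLC.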

Staphylococcus aureus [21] = experiment: Induction of morphological changes in Staphylococcus aureus ATCC 25923 assessed as fragmentation of intracellular content at MIC concentration by transmission electron microscopic analysis; format: functional, organism-based; in short: as §3
Staphylococcus aureus [22] = experiment: Bactericidal activity against Staphylococcus aureus ATCC 25923 assessed as inhibition of bacterial growth at MIC concentration incubated for 48 hrs by broth microdilution assay; format: functional, organism-based; in short: as §4
Listeria monocytogenes [23] = experiment: Antibacterial activity against Listeria monocytogenes ATCC 15313 assessed as inhibition of bacterial growth incubated for 24 hrs by absorbance based microplate reader analysis; format: functional; conditions: read-out: MIC100
In short: (§7)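 Broth microdilution. A single colony was grown 24 h in its recommended broth, then diluted 1:10 000 in the same medium. Peptide serial dilutions were added from DMSO stock at 4 µL per 196 µL inoculated medium. Plates were incubated aerobically or anaerobically as each pathogen requires, at 37 °C for 24 h, and OD600 was read. Duplicate wells; assay repeated five times independently.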

Escherichia coli [24] = experiment: Antibacterial activity against Escherichia coli ATCC 33694 assessed as inhibition of bacterial growth incubated for 24 hrs by absorbance based microplate reader analysis; format: functional; conditions: read-out: MIC100; in short: as §2
Caco-2 [25] = experiment: Anti-inflammatory activity in human Caco-2 cells infected with Clostridium difficile ATCC 43602 assessed as reduction in IL-1beta level at MIC concentration by ELISA relative to control; format: functional; design: scale not given: the % may be the effect or the level left; in short: as §5
Staphylococcus aureus [26] = experiment: Antibacterial activity against Staphylococcus aureus ATCC 25923 assessed as inhibition of bacterial growth incubated for 24 hrs by absorbance based microplate reader analysis; format: functional; conditions: read-out: MIC100; in short: as §7
Staphylococcus aureus [27] = experiment: Antibacterial activity against methicillin resistant Staphylococcus aureus BAA 2313 assessed as inhibition of bacterial growth incubated for 24 hrs by absorbance based microplate reader analysis; format: functional; conditions: read-out: MIC100; in short: as §7
Enterococcus faecium [28] = experiment: Antibacterial activity against vancomycin resistant Enterococcus faecium BAA 2317 assessed as inhibition of bacterial growth incubated for 24 hrs by absorbance based microplate reader analysis; format: functional; conditions: read-out: MIC100
In short: as §7, with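 “read. MIC was the lowest concentration giving 100% growth inhibition.” for “read.”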

Row | Compound | Activity (Staphylococcus aureus [1]) | Activity (Escherichia coli [4]) | Activity (Pseudomonas aeruginosa [5]) | Activity (Salmonella enterica [7]) | Activity (Salmonella enterica [8]) | Activity (Staphylococcus aureus [12]) | Activity (Enterococcus faecium [13]) | Activity (Staphylococcus aureus [14]) | Activity (Clostridioides difficile [15]) | Activity (Listeria monocytogenes [16]) | Activity (Staphylococcus aureus [18]) | Activity (Staphylococcus aureus [22]) | other results
1 | H-LSKISGGIGPLVIPV-NH2 | 5 log10CFU/ml | Active | Active | Active | inactive | Active | Active | Active | Active | Active | 2 log10CFU/ml | Active | MIC (Pseudomonas aeruginosa [2]; read-out: MIC100): 9.3 µM; Activity (Staphylococcus aureus [3]): Active; Activity (Staphylococcus aureus [6]): Active; Activity (Staphylococcus aureus [9]): Active; Activity (Caco-2 [10]): 10%; Activity (Staphylococcus aureus [11]): Active; Activity (Staphylococcus aureus [17]): Active; MIC (Clostridioides difficile [19]): 0.9 µM; Retention_time [20]: 14.51 min; Activity (Staphylococcus aureus [21]): Active
2 | CC[C@H](C)[C@H](NC(=O)CNC(=O)CNC(=O)[C@H](CO)NC(=O)[C@@H](NC(=O)[C@H](CCCCN)NC(=O)[C@H](CO)NC(=O)[C@H](CC(C)C)NC(=O)[C@H](CCC(=O)O)NC(=O)[C@@H](NC(=O)[C@H](CCC(=O)O)NC(=O)[C@H](CC(N)=O)NC(=O)[C@H](CC(C)C)NC(=O)[C@H](CCCCN)NC(=O)[C@H](CC(N)=O)NC(=O)[C@@H](N)CCSC)C(C)C)[C@@H](C)CC)C(=O)NCC(=O)N1CCC[C@H]1C(=O)N[C@@H](CC(C)C)C(=O)N[C@H](C(=O)N[C@H](C(=O)N1CCC[C@H]1C(=O)N[C@H](C(=O)N[C@@H](C)C(=O)N[C@@H](C)C(=O)N[C@H](C(=O)N[C@@H](CC(C)C)C(=O)NCC(=O)N[C@@H](Cc1ccccc1)C(=O)N[C@@H](CC(C)C)C(=O)N[C@@H](C)C(=O)N[C@H](C(=O)N[C@@H](CC(=O)O)C(=O)N[C@@H](C)C(=O)N[C@@H](Cc1c[nH]c2ccccc12)C(=O)N[C@@H](CC(N)=O)C(=O)N[C@@H](Cc1cnc[nH]1)C(=O)N[C@@H](C)C(=O)N[C@@H](CC(=O)O)C(=O)N[C@@H](CCC(=O)O)C(=O)N[C@@H](CC(C)C)C(=O)N[C@H](C(=O)N[C@@H](C)C(=O)NCC(=O)N[C@H](C(=O)N[C@@H](CCCCN)C(=O)N[C@@H](CCC(N)=O)C(=O)NCC(=O)N[C@@H](Cc1c[nH]c2ccccc12)C(=O)N[C@@H](CCC(=O)O)C(=O)N[C@@H](CCCNC(=N)N)C(=O)N[C@@H](CO)C(=O)O)C(C)C)C(C)C)[C@H](C)O)[C@@H](C)CC)C(C)C)[C@@H](C)CC)C(C)C | 5 log10CFU/ml | Active | Active | Active | inactive | Active | Active | Active | Active | Active | 2 log10CFU/ml | Active | MIC (Listeria monocytogenes [23]): 1.2 µM (≈ 6.62 µg/mL); Activity (Pseudomonas aeruginosa [2]): inactive; MIC (Escherichia coli [24]): 7.5 µM (≈ 41.4 µg/mL); Activity (Caco-2 [25]): 91%
3 | CC1(C)S[C@@H]2[C@H](NC(=O)[C@H](N)c3ccc(O)cc3)C(=O)N2[C@H]1C(=O)O [AMOXICILLIN] | 5 log10CFU/ml |  |  |  |  | Active |  |  |  |  | 4 log10CFU/ml |  | MIC (Staphylococcus aureus [26]): 5 µM (≈ 1.83 µg/mL); MIC (Staphylococcus aureus [27]): 35 µM (≈ 12.8 µg/mL); MIC (Enterococcus faecium [28]): 35 µM (≈ 12.8 µg/mL)
